# From PubChem BioAssay
# CHOP UPR activ – activators of apoptotic arm of unfolded protein response (CHOP); CHO-CHOP luciferase reporter, UPR activation, luminescence; percent of tunicamycin response over DMSO baseline; activation, % at 10 µM; 330,000 compounds, 0.34% hits; AID 449763;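 active means at 10 µM dose, activation of 40% or more, normalized to positive control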;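 further: 100% = tunicamycin at 10 µg/mL and 0% = DMSO alone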
#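 Assay system: CHO cells with stable CHOP pathway luciferase reporter; Buffer or medium: F12 plus 10% serum; Times: 16-18 h cell attachment, then 6 h compound exposure, 37 °C; Signal: luciferase luminescence; Read-out basis: percent activation relative to tunicamycin control; Control set: tunicamycin high control, DMSO low control.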
# XBP1 UPR activ – activators of adaptive arm of unfolded protein response (XBP1) | CHO-XBP1 luciferase reporter, IRE1-XBP1 UPR activation, luminescence; percent of tunicamycin response, DMSO as zero | activation, % at 20 µM | 330,000 compounds, 0.33% hits | AID 463104;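 active means versus positive control, 20 µM dose yields 30% or more activation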;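 further: 100% = tunicamycin at 10 µg/mL and 0% = DMSO only wells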
#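 Material: CHO cell line with stable XBP1 luciferase reporter; schedule: 16-18 h cell attachment at 37 °C, then 6 h compound exposure; signal: glow luminescence from Steady-Glo reagent; medium: serum-containing F12 medium, 10% FBS; benchmarks: tunicamycin 10 µg/mL and vehicle-only wells; read-out: percent activation relative to tunicamycin reference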
# aDG glyco act – increases alpha dystroglycan glycosylation; Pro5-aDG cells, alpha-DG glycosylation AlphaScreen (IIH6); 0% Pro5, 100% B10-LARGE cell signal; activation, % at 10 µM; 360,000 compounds, 0.22% hits; AID 624168;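 active means activation of at least 8% versus controls, or a plate z-score of at least 8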;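 further: Pro5 are CHO cells carrying HIG-tagged alpha-DG that lacks glycosylation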
# MPTP inh – permeability transition pore inhibition. isolated mouse mitochondria, Ca2+ swelling absorbance, 30 min. 360,000 compounds, 1.4% hits. inhibition, % at 10 µM;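 active means inhibition of 50% or more, scaled per plate between neutral and stimulator controls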;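 further: 0% = DMSO wells given calcium and 100% = 1 mM EGTA wells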
# GRIN3A LBD mod – modulates the human NR3A ligand-binding domain. Tm shift relative to glycine control, % at 25 µM. 340,000 compounds, 2.5% hits. NR3A LBD differential scanning fluorimetry, Tm shift; 0% = protein alone, 100% = glycine-bound protein;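 active means melting temperature shift of at least 10% of the positive control shift, at one fixed dose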
# CHOP inh – inhibitors of CHOP induction in ER stress response. CHO-K1 CHOP-promoter luciferase, tunicamycin-induced, 15-18 h. inhibition, % at 10 µM. 220,000 compounds, 3.8% hits. AID 2732;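 active means compounds that reduced the stress-induced luciferase reporter signal by more than about 70% of percent inhibition, limit read from the data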;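 further: 0% = tunicamycin plus vehicle and 100% = wells without tunicamycin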
# Rh123 counter – mitochondrial membrane potential, counter-screen; shares compounds with MPTP inh; isolated mitochondria, Rhodamine 123 fluorescence; inhibition, % at 10 µM; 5,000 compounds, 78% hits; in the data active means inhibition above about 22%;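 further: 0% = DMSO vehicle and 100% = positive control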
# MPTP abs DR – dose response confirmation of mitochondrial permeability transition pore inhibitors | shares compounds with MPTP inh | isolated mitochondria swelling, absorbance | IC50, µM | 780 compounds, 58% hits | AID 651561; in the data active means IC50 below about 20 µM
# MPTP counter DR – counter-screen for mitochondrial permeability transition pore inhibitors, dose response. shares compounds with MPTP inh. isolated mitochondria counterscreen, fluorescence read-out. IC50, µM. 780 compounds, 49% hits. AID 651564; in the data active means IC50 below about 80 µM
# Starred values were filed as active, the others as inactive; i = inactive; nt = no result given. Hits are enriched below; roughly 5.6% of the tested compounds scored in any of these assays.
SMILES,CHOP UPR activ,XBP1 UPR activ,aDG glyco act,MPTP inh,GRIN3A LBD mod,CHOP inh,Rh123 counter,others
Cc1ccc(-c2nc(N/N=C/c3cccnc3)c3ccccc3n2)cc1,2,5,0,1,-7,67,nt,
Cc1ccc(S(=O)(=O)N2CCCC2C(=O)NCc2ccccc2F)cc1 (stereo unspecified),-2,-5,0,3,2,nt,nt,
CC(C)(C)NC(=O)Nc1ccc(Br)cc1,5,3,0,58*,-8,-7,77*,
O=C(O)c1sccc1Oc1ccc(NS(=O)(=O)c2ccc(Cl)cc2)cc1,0,1,0,0,0,nt,nt,
O=[N+]([O-])c1ccc(O)c(N=Cc2sc3ccccc3c2O)c1,nt,nt,0,60*,16*,41,67*,
CCc1ccc(OCC(=O)Nc2ccncc2)cc1,0,-3,0,63*,3,nt,58*,
CC(=O)C1CCC2C3CCC4=CC(=O)CCC4(C)C3(F)C(O)CC12C (stereo unspecified),nt,nt,0,1,-1,nt,nt,
O=C(COc1ccccc1-c1ccccc1)N/N=C/c1cccc2ccccc12,-1,16,0,2,6,35,nt,
Cc1ccc(NC(=O)COc2cccc(-n3cnnn3)c2)cc1[N+](=O)[O-],0,2,0,0,-7,nt,nt,
CCc1ccc(Nc2n[n+](-c3ccccc3)c(-c3c(Cl)cccc3Cl)s2)cc1,14,10,-1,100*,-16,nt,112*,
COc1cc2c(cc1NC(=S)Nc1ccccc1C)oc1ccccc12,5,3,0,4,0,40,nt,
Cc1cc2oc(C(=O)Nc3ccc(S(=O)(=O)N4CCCC(C)C4)cc3)cc(=O)c2cc1Cl (stereo unspecified),-1,-2,0,73*,14*,-2,7,MPTP abs DR=>100;MPTP counter DR=<2.5*
Cc1ccc(S(=O)(=O)c2c(C)cc(C)[nH]c2=O)c(C)c1,-1,-2,0,0,0,nt,nt,
COc1ccc(CCNc2c(C)c(C)nc3ncnn23)cc1,7,2,2,74*,3,nt,83*,
Nc1c(C=C2C=CC(=O)C=C2)c(=O)nc2snc(SCc3ccccc3)n12,0,4,0,66*,18*,6,59*,
CC(C)(C)c1cc(CNC(=O)C2CCC(=O)N(Cc3ccccc3F)C2)[nH]n1 (stereo unspecified),nt,nt,0,0,nt,nt,nt,
Cc1cccc(N2CCN(C(=O)CN3C(=O)NC4(CCCCCC4)C3=O)CC2)c1C,2,-1,0,-3,1,nt,nt,
O=C(NCCCCCCOC1=NS(=O)(=O)c2ccccc21)C(=O)Nc1ccccc1,3,1,0,73*,1,27,68*,
O=C(Nc1cccc(S(=O)(=O)N2CCCCCC2)c1)c1cc(=O)c2ccccc2o1,0,4,0,52*,-3,62,64*,
COc1ccc(CC(=O)O/N=C(\N)c2ccccc2)cc1OC,2,-1,0,0,-1,nt,nt,
CCOC(=O)C1C(c2ccccc2O)NC(=O)NC1(O)C(F)(F)F (stereo unspecified),-1,0,0,2,3,nt,nt,
O=C1NN(c2ccccc2)C(=O)/C1=C/c1ccc(-c2ccc(C(=O)O)cc2)o1,2,-3,0,1,2,nt,nt,
CC1CCC(NC(=O)c2cccc(S(=O)(=O)N3CCN(c4ccccc4)CC3)c2)CC1 (stereo unspecified),5,-3,2,76*,1,nt,18,MPTP abs DR=i;MPTP counter DR=>80
CCOC(=O)[C@]12CCCC=C1N(Cc1ccccc1)C(=O)[C@H](CC(=O)N1CCCCCC1)C2,nt,nt,0,0,nt,nt,nt,
CC(C)[C@H]1COCCS(=O)(=O)N1Cc1ccccc1-c1ccccc1,0,-1,0,0,0,nt,nt,
SMILES,CHOP UPR activ,XBP1 UPR activ,aDG glyco act,MPTP inh,GRIN3A LBD mod,CHOP inh,Rh123 counter,others
CCc1ccc(OCC(O)CN2CCC(CN3C(=O)c4cccc5cccc(c45)C3=O)CC2)cc1 (stereo unspecified),2,2,4,84*,-11,94*,0,MPTP abs DR=4.9*;MPTP counter DR=20*
O=C(Nc1ccccc1C(=O)O)c1ccc(NC(=O)C2CC2)cc1,-3,-3,0,0,-6,nt,nt,
CN(C)CC/C=C1/c2cc(F)ccc2CSc2ccc(F)cc21,4,2,0,72*,-7,14,-2,MPTP abs DR=14*;MPTP counter DR=>80
CC(C)CNC(=O)COc1ccc(Sc2ccc(OCC(=O)NCC(C)C)cc2)cc1,1,-3,2,53*,-2,38,20,MPTP abs DR=5.4*;MPTP counter DR=>80
CCCn1nc([N+](=O)[O-])c(C(C#N)c2nc3ccccc3s2)c(Cl)c1=O (stereo unspecified),-2,0,0,112*,6,36,46*,
CN(C)c1ccc(NC(=O)c2ccc(Cn3cc([N+](=O)[O-])cn3)cc2)cc1,2,1,0,3,-4,7,nt,
Cn1c(=O)c2ncn(CC(=O)Nc3ccc(N4CCOCC4)cc3)c2n(C)c1=O,-2,0,0,-1,2,12,nt,
Oc1ccc(Cl)cc1-c1cc(-c2ccccc2Cl)[nH]n1,5,5,0,61*,10,-27,67*,
Cc1[nH]c2ccccc2c1C(=O)/C=C/c1ccccc1,3,3,1,-2,-2,16,nt,
Oc1c(Cl)cc(Cl)cc1/C=C/c1ccc2cccc(O)c2n1,-1,3,0,98*,25*,18,74*,
COc1ccc(CN(C)C(=O)Cc2c[nH]c3ccccc23)cc1,1,-1,0,0,1,nt,nt,
CC(C)(C)n1ncc(Oc2ccccc2[N+](=O)[O-])c(Cl)c1=O,-1,2,2,86*,-2,41,34*,
Cc1cc(C)n(C(=O)/C(C#N)=N\Nc2ccccc2[N+](=O)[O-])n1,-2,0,0,2,-1,7,nt,
CCOC(CCNC(=O)c1cc(-c2cccs2)nc2ccccc12)OCC,-1,-6,0,1,0,nt,nt,
COc1cc2c(cc1NC(=O)COC(=O)[C@@H](NS(=O)(=O)c1cccc(Cl)c1)C(C)C)oc1ccccc12,6,0,1,0,5,21,nt,
N/C(=N\OC(=O)/C=C/c1ccccc1Cl)c1cccnc1,4,4,0,2,-4,15,nt,
COc1ccc(-n2nc(C(=O)c3cccs3)cc(-c3nc4ccccc4[nH]3)c2=N)cc1,5,-2,1,78*,-1,69,-4,
